Laboratory results from PubChem BioAssay AID624175 (Southern Research Specialized Biocontainment Screening …, 2012).
pIC50: −log10 of the molar value. Calls of active or inactive are those of the source.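 How the source made its calls: active means inhibition of 30% or more at any tested concentration; inactive means the rest.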

Target: Leucine aminopeptidase (Plasmodium falciparum (isolate 3D7)) (UniProt Q8IL11)
Test: P. falciparum leucine aminopeptidase M17 inhibition – biochemical, QFRET, H-Leu-NHMec substrate, set 3, selectivity assay for PFM18AAP inhibitor project, dose response (AID 624175)
Conditions: recombinant PfM17LAP, H-Leu-NHMec fluorogenic cleavage
Summary of the method: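 System: recombinant PfM17LAP enzyme; input: enzyme 5 µg/mL; compound: 10-point twofold dilution series, 100 down to 0.2 µM, 2% DMSO; schedule: enzyme reaction of 90 min at room temperature; signal: fluorescence of released NHMec, excitation 370 nm, emission 460 nm; read-out: percent inhibition vs controls, IC50 by four-parameter fit, fixed bounds 0–100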

Leucine aminopeptidase (Plasmodium falciparum (isolate 3D7)), sequence (Q8IL11 whole entry, looked up): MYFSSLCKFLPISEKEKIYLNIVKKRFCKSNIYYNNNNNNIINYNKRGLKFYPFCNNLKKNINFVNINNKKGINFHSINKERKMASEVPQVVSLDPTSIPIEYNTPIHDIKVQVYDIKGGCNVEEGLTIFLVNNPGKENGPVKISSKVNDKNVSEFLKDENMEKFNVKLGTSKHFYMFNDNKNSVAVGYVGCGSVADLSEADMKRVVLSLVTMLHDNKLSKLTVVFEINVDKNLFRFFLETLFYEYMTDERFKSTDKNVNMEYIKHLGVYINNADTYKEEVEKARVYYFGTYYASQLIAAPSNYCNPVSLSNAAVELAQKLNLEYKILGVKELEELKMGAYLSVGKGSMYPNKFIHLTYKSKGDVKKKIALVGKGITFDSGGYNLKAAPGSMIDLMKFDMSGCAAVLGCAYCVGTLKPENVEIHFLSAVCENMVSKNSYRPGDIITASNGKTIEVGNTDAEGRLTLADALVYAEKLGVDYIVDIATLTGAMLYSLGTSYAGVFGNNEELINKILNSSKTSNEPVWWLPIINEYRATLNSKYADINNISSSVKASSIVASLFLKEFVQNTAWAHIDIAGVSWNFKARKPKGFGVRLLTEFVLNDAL

pIC50 | inhibition (at 100 µM (top of the series)) | SMILES | further results
4.52 |  | Oc1ccc(C2CCN(c3ccnc4ccccc34)C2)cc1O (centres undefined) | 
 | inactive | CN(CCCc1ccc(O)c(O)c1)c1c2ccccc2nc2ccccc12 | 
4.46 |  | CN(CCc1ccc(O)c(O)c1)c1ccnc2c(F)cccc12 | 
 | inactive | COc1cc(Br)c(CCNc2c3ccccc3nc3ccccc23)cc1OC | 
4.13 |  | Oc1ccc(CCNc2ccnc3cc(Cl)ccc23)cc1O | 
 | inactive | COc1ccc(CCN(C)c2cc(C)nc3ccccc23)cc1OC | 
 | inactive | COc1ccc(CCN(C)c2c3ccccc3nc3ccccc23)cc1OC | 
 | inactive | COc1ccc(CCN(C)c2ccnc3cc(Cl)ccc23)cc1OC | 
4.24 |  | CN(CCCc1ccc(O)c(O)c1)c1ccnc2ccccc12 | 
 | inactive | COc1cc(Br)c(CCNc2c3c(nc4ccccc24)CCCC3)cc1OC | 
 | inactive | COc1ccc(CCCNc2c3c(nc4ccccc24)CCCC3)cc1OC | 
 | inactive | CN(CCc1ccc(O)c(O)c1)c1c2ccccc2nc2ccccc12 | 
4.45 |  | Oc1ccc(CCNc2ccnc3c(F)cccc23)cc1O | 
4.26 |  | Cc1cccc2c(N(C)CCc3ccc(O)c(O)c3)ccnc12 | 
 | inactive | COc1ccc(CCNc2c3c(nc4ccc(C)cc24)CCCC3)cc1OC | 
4.25 |  | Oc1ccc(CCCNc2c3c(nc4ccccc24)CCCC3)cc1O | 
4.45 |  | Oc1cccc(CCNc2ccnc3ccccc23)c1O | 
4.12 |  | CC(Cc1ccc(O)c(O)c1)Nc1ccnc2ccccc12 (centres undefined) | 
4.42 |  | Oc1ccc(C2CCN(c3ccnc4ccccc34)CC2)cc1O | 
 | inactive | COc1ccc(CCNc2ccnc3c(C)cccc23)cc1OC | 
 | inactive | COc1ccc(CCNC(=O)c2cc(C)ccc2N)cc1OC | 
 |  | CCN(CC)Cc1cc(Nc2ccnc3cc(Cl)ccc23)ccc1O | inhibition (at 50 µM (top of the series)): inactive

pIC50 | inhibition (at 100 µM (top of the series)) | SMILES | further results
 | inactive | CCOc1ccc2nccc(N(C)CCc3ccc(OC)c(OC)c3)c2c1 | 
4.36 |  | CN(CCc1ccc(O)c(O)c1)c1ccnc2cc(Cl)ccc12 | 
3.99 |  | CC(C)(CNc1ccnc2ccccc12)c1ccc(O)c(O)c1 | 
 | inactive | CCOc1ccc2nccc(NCCc3ccc(OC)c(OC)c3)c2c1 | 
 | inactive | COc1ccc(CCN(C)c2ccnc3c(F)cccc23)cc1OC | 
 | inactive | CCN(CCc1ccc(OC)c(OC)c1)c1c2ccccc2nc2ccccc12 | 
 | inactive | COc1ccc(CCNc2ccnc3c(F)cccc23)cc1OC | 
4.32 |  | Cc1cc(N(C)CCc2ccc(O)c(O)c2)c2ccccc2n1 | 
 | inactive | COc1cc(Br)c(CCNc2ccnc3ccccc23)cc1OC | 
 | inactive | COc1ccc(C2CCN(c3ccnc4ccccc34)C2)cc1OC (centres undefined) | 
 | inactive | COc1ccc(C2CCN(c3ccnc4ccccc34)CC2)cc1OC | 
4.19 |  | Cc1cccc2c(NCCc3ccc(O)c(O)c3)ccnc12 | 
 | inactive | COc1ccc(CCN(C)c2ccnc3c(C)cccc23)cc1OC | 
 | inactive | COc1ccc(CCNc2ncnc3ccccc23)cc1OC | 
 | inactive | COc1ccc(CCNc2cc(C)nc3ccccc23)cc1OC | 
4.27 |  | Oc1ccc(C2CCCN(c3ccnc4ccccc34)C2)cc1O (centres undefined) | 
 | inactive | COc1ccc(CCCN(C)c2c3ccccc3nc3ccccc23)cc1OC | 
 | inactive | Nc1c2ccccc2nc2ccccc12 | 
 | inactive | Clc1c2c(nc3ccccc13)CCCC2 | 
 | inactive | COc1ccc(CCN(C)c2ncnc3ccccc23)cc1OC | 
 | inactive | COc1ccc(CCNc2ccnc3cc(Cl)ccc23)cc1OC | 
4.52 |  | CN(CCc1ccc(O)c(O)c1)c1ncnc2ccccc12 | 
